Compound activity deposited in PubChem by Broad Institute.
FGF22 binding: binders of recombinant human FGF22 by thermal shift; SYPRO orange fluorescence; percent of sucrose octasulfate shift, DMSO zero; Q9HCT0; activity (Tm shift, normalised), % at 9.99 µM; 340,000 compounds, 1.5% hits;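 active = mean Tm shift, scaled 0 neutral to 100 positive control, at about 1.3% or above, every replicate too, limit read from the data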
Target sequence (Q9HCT0 whole entry, looked up): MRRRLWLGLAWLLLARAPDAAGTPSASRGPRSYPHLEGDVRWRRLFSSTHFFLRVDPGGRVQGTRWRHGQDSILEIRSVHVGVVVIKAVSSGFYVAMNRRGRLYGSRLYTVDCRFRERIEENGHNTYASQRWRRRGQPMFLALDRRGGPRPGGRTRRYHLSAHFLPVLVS
Vif imaging: HIV Vif inhibition | HEK293T cells, Vif self-association by quenched fluorescence, imaging, 24 h | inhibition, % at 7.49 µM | 340,000 compounds, 0.35% hits; in the data active = inhibition above about 50%, passing the limit was not always enough
Cneo AK release: causes C. neoformans cell lysis; adenylate kinase release luminescence, 4 h; normalised: neutral wells 0, clomiphene wells 100; lysis activity, % at 15 µM; 360,000 compounds, 0.2% hits; AID 651654;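 active = mean lysis activity across replicates of at least 80%, whatever share of replicates individually reach that level; inactive = mean lysis activity below 80%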
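read-out = cell lysis signal | test system = log-phase Cryptococcus neoformans yeast cells | input = cells at 5 × 10^6 per mL | medium = fresh YPD growth medium | signal = luminescent adenylate kinase detection reagent | timing = 4 h at 37 °C static, read 1 h later | dosing = single dose | controls = Clomiphene as positive lysis control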
Ecoli rRNA inh: inhibitors of bacterial rRNA selective over humanized ribosomes; E. coli WT GFP vs humanized-ribosome RFP mutants, fluorescence, 24 h; active compounds read low; DMSO median 0, no signal -100; GFP signal change (wild-type ribosome), % (no concentration beside the values); 350,000 compounds, 1.6% hits;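 active = significant combined selectivity score with lowered wild-type GFP, culture density cut under 30%, mutant RFP and density less affected; inactive = any of these conditions unmet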
PglD DTNB: inhibitors of Campylobacter jejuni PglD acetyltransferase. purified PglD enzyme, DTNB colorimetric CoA detection. inhibition, % at 12.5 µM. 360,000 compounds, 0.098% hits. AID 602405; in the data active = inhibition above about 16%, passing the limit was not always enough
PGC1a acetyl inh: lowers PGC1a acetylation signal in U2OS cells. AlphaScreen anti-acetyl-lysine; with virally co-expressed GCN5 acetyltransferase. inhibition, % at 15.6 µM. 350,000 compounds, 0.17% hits. AID 651687;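 active = every replicate shows inhibition of at least 40%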;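 also: 0% = neutral control wells and 100% = positive control wells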
An asterisk follows results filed as active; i = inactive; / = no result shown; ! = not active in a repeat. Compounds with a hit are over-represented: about 2.9% of the library has one in this group of screens.

SMILES	FGF22 binding	Vif imaging	Cneo AK release	Ecoli rRNA inh	PglD DTNB	PGC1a acetyl inh
CCCN1[C@H](C(=O)OC)[C@@H](CO)[C@@H]2Cn3c(ccc(-c4cccnc4)c3=O)[C@@H]21	/	/	/	2	/	2
CN1CCN(C(=O)C[C@H]2C[C@@H]3c4cc(NC(=O)CC5CC5)ccc4O[C@@H]3[C@@H](CO)O2)CC1	0	/	-2	2	2	-17
COc1ccc(-c2nc(CN3CCN(Cc4cccc(F)c4)CC3)c(C)o2)cc1	0	-3	1	-11	7	/
Cc1c(C(=O)O)cccc1-c1ccc(/C=C2/NC(=O)N(c3ccccc3)C2=O)o1	1	9	/	-8	/	0
Cc1nc(C2COc3ccccc3O2)sc1C(=O)O (stereo not given)	0	-6	/	-1	/	/
Cc1cc(C)c(OCC(=O)Nc2ccc3c(c2)OCO3)cc1C	/	67*	-1	/	-10	-18
CCC/C(=C1/c2ccccc2C(=O)N1c1ccccc1)c1ccc(C=O)o1	0	/	/	-24*	/	/
Cc1noc(C)c1NC(=O)N(C)C[C@H]1Oc2ccc(NS(=O)(=O)c3cn(C)cn3)cc2CC(=O)N([C@H](C)CO)C[C@@H]1C	0	/	2	3	-1	4
CN(CCOc1ccccc1)CC(=O)Nc1ccc(Cl)c(S(=O)(=O)N(C)C)c1	0	-5	/	-37*	/	-5
CN(C)S(=O)(=O)c1ccc(NC=C(C#N)C#N)cc1	0	1	138*	16	5	12
CO[C@@H]1CN(C)C(=O)c2ccc(NC(C)=O)cc2OC[C@@H](C)N(C(=O)Cc2ccccn2)C[C@@H]1C	-1	/	-1	1	-2	5
C=CCC[C@H](Cc1ccc(F)cc1)C(=O)OC[C@@H](NC(=O)[C@@H](CC=C)CC(=O)N[C@@H](CO)Cc1ccccc1)C(C)(C)C	6.2*	-1	15	12	13	/
O=C(O)c1cc(C2CC2)nn1-c1ccccc1	/	31	1	-6	-1	/
COc1cc(/C=C/C(=O)NCCc2ccc(S(N)(=O)=O)cc2)ccc1OCC#N	0	2	/	-26*	/	11
C[C@@H]1CN([C@@H](C)CO)C(=O)c2cccc(NS(=O)(=O)c3ccc(Cl)cc3)c2O[C@@H]1CN(C)Cc1ccc(Cl)c(Cl)c1	0	/	6	5	-1	2
CC1CCCN(C(=O)Cc2cccc3ccccc23)C1 (stereo not given)	0	-6	-1	-29*	0	0
COCC(=O)N1C[C@@H]2[C@H](c3ccccc31)[C@@H](CO)N2C(=O)c1ccccc1F	1	/	2	4	0	6
COc1ccc(C(=O)NC(C(=O)N2CCN(C/C=C/c3ccccc3)CC2)C(C)C)cc1 (stereo not given)	0	-4	-1	-3	1	12
C[C@@H]1CN([C@H](C)CO)S(=O)(=O)c2ccc(C#CC3CC3)cc2O[C@H]1CN(C)C(=O)c1cccnc1	0	/	-2	-4	2	-6
O=C(c1cccnc1Cl)N1CCOCC1	44*	7	/	12	/	2
Cc1nc2ccccc2c(=O)n1/N=C/c1cccs1	0	7	/	-19*	/	-12
Cc1nc2cc(NC(=O)CCS(=O)(=O)c3ccccc3)ccc2s1	44*	5	-1	-10	5	-5
COc1ccc(CC(=O)OCC(=O)Nc2ccc(N3CCOCC3)cc2)cc1	0	81*	/	4	/	-5
COc1ccc(CN(C)C[C@@H]2Oc3ccc(NS(C)(=O)=O)cc3C(=O)N([C@H](C)CO)C[C@@H]2C)cc1	0	/	4	4	2	4
O=C(COC(=O)c1cccc(NS(=O)(=O)c2ccc(F)c(F)c2)c1)NC(=O)NC1CCCC1	0	-25	/	-36*	/	/
SMILES	FGF22 binding	Vif imaging	Cneo AK release	Ecoli rRNA inh	PglD DTNB	PGC1a acetyl inh
S=c1[nH]nc2nnc3ccccc3n12	0	-3	2	-32*	-6	-4
O=C(CN1CCOCC1)NCC[C@H]1CC[C@H](NC(=O)c2ccccc2F)[C@@H](CO)O1	0	/	0	3	1	1
COc1cccc(-c2ccc3c(c2)[C@@H]2[C@@H](CCN2C(=O)c2ccc(F)cc2)[C@@H](CO)N3)c1	0	/	8	-1	0	6
CC[C@H]1C/C=C\CCNC(=O)CCC(=O)N1	/	/	/	0	/	/
COCC(=O)Nc1ccc2c(c1)[C@H]1C[C@@H](CC(=O)NCc3ccccc3)O[C@@H](CO)[C@H]1O2	0	/	2	2	1	-4
Cc1ccc(NC(=S)NC2CCCCC2)cc1S(=O)(=O)N(C)C	2.7*	0	-3	-14	3	/
Cc1ccccc1NC(=O)Nc1ccccc1C(=O)NCc1ccccc1	/	-1	1	/	-5	-3
COc1ccc(S(=O)(=O)Nc2ccc3c(c2)CC(=O)N([C@@H](C)CO)C[C@@H](C)[C@H](CN(C)C(=O)Nc2cccc4ccccc24)O3)cc1	0	/	/	5	/	-7
O=C(c1cccnc1)N1C[C@H]2[C@@H](c3ccccc31)[C@@H](CO)N2C(=O)C1CCCCC1	-1	/	0	2	0	8
CO[C@H]1CN(C)C(=O)c2ccc(NC(=O)Nc3cc(F)ccc3F)cc2OC[C@H](C)NC[C@@H]1C	0	/	/	0	/	-1
CN(C)C(=O)[C@H]1[C@H](CO)[C@H]2Cn3c(ccc(-c4cccnc4)c3=O)[C@H]2N1Cc1ccccc1F	0	/	-1	-3	-1	1
COc1ccc(NC(=O)Nc2cccc3c2O[C@H](CN(C)Cc2ccncc2)[C@H](C)CN([C@@H](C)CO)C3=O)cc1	0	/	53	2	22*	5
NCC[C@@H]1CC[C@@H](NC(=O)C2CCCCC2)[C@H](CO)O1	-1	/	9	0	-2	8
CCOC(=O)c1ccc2nc(NC(C)=O)sc2c1	43*	19	/	10	/	-6
CC=Cc1ccc2n(c1=O)C[C@@H]1[C@@H](CO)[C@H](C(=O)NCc3ccccc3)N(S(C)(=O)=O)[C@H]21 (mixture of isomers)	0	/	-4	-2	-1	/
CCCCN1C2=NCCCN2c2ccccc21	/	-3	-1	/	1	4
O=C(O)c1cc(S(=O)(=O)N2CCCCCC2)ccc1Cl	/	1	-5	/	-4	5
